Data from ChEMBL document CHEMBL1155671, “New circulin macrocyclic polypeptides from Chassalia parvifolia” (J Nat Prod, 2000).
Positions of bridges follow the written chain, without caps; N, C: chain ends. Residues, ends and D or L forms follow the SMILES beside them.

How the values were obtained:
Assay type in all cases: functional, organism-based
[1] = system: Human immunodeficiency virus 1; assay: Antiviral activity against HIV1 G in human CEM-SS cells assessed as inhibition of virus-induced cytopathic effect by XTT assay; settings: Human immunodeficiency virus 1, CEM-SS
Outline: (§1)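 Peptide samples dissolved in 100% DMSO or H2O-DMSO (3:1), then diluted to test concentrations. Tested in an in vitro XTT tetrazolium-based cell assay for protection against the cytopathic effects of productive HIV-1 infection. EC50 is the concentration giving 50% protection, determined separately for each virus strain and target cell line pairing.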

[2] = system: Human immunodeficiency virus 1; assay: Antiviral activity against HIV1 214 in human CEM-SS cells assessed as inhibition of virus-induced cytopathic effect by XTT assay; settings: Human immunodeficiency virus 1, CEM-SS; outline: as §1
[3] = system: Human immunodeficiency virus 1; assay: Antiviral activity against HIV1 SK1 in human CEM-SS cells assessed as inhibition of virus-induced cytopathic effect by XTT assay; settings: Human immunodeficiency virus 1, CEM-SS; outline: as §1
[4] = system: Human immunodeficiency virus 1; assay: Antiviral activity against HIV1 3B in human CEM-SS cells assessed as inhibition of virus-induced cytopathic effect by XTT assay; settings: Human immunodeficiency virus 1, 3B; outline: as §1
[5] = system: Human immunodeficiency virus 1; assay: Antiviral activity against HIV1 G9106 in human MT2 cells assessed as inhibition of virus-induced cytopathic effect by XTT assay; settings: Human immunodeficiency virus 1, G9106, MT2; outline: as §1
[6] = system: Human immunodeficiency virus 1; assay: Antiviral activity against HIV1 RF in human CEM-SS cells assessed as inhibition of virus-induced cytopathic effect by XTT assay; settings: Human immunodeficiency virus 1, RF; outline: as §1
[7] = system: Human immunodeficiency virus 1; assay: Antiviral activity against HIV1 205 in human CEM-SS cells assessed as inhibition of virus-induced cytopathic effect by XTT assay; settings: Human immunodeficiency virus 1, CEM-SS; outline: as §1
[8] = system: Human immunodeficiency virus 1; assay: Antiviral activity against HIV1 A17 in human MT2 cells assessed as inhibition of virus-induced cytopathic effect by XTT assay; settings: Human immunodeficiency virus 1, A17, MT2; outline: as §1
[9] = system: Human immunodeficiency virus 1; assay: Antiviral activity against HIV1 H1122 in human MT2 cells assessed as inhibition of virus-induced cytopathic effect by XTT assay; settings: Human immunodeficiency virus 1, MT2; outline: as §1
[10] = system: Human immunodeficiency virus 1; assay: Antiviral activity against HIV1 3B in human MT2 cells assessed as inhibition of virus-induced cytopathic effect by XTT assay; settings: Human immunodeficiency virus 1, 3B; outline: as §1
[11] = system: Human immunodeficiency virus 1; assay: Antiviral activity against HIV1 N119 in human CEM-SS cells assessed as inhibition of virus-induced cytopathic effect by XTT assay; settings: Human immunodeficiency virus 1, CEM-SS; outline: as §1

Row | SMILES | EC50 [1] | EC50 [2] | EC50 [3] | EC50 [4] | EC50 [5] | EC50 [6] | EC50 [7] | EC50 [8] | EC50 [9] | EC50 [10] | EC50 [11]
1 | CC[C@H](C)[C@@H]1NC(=O)[C@@H]2CSSC[C@@H]3NC(=O)[C@H](C(C)C)NC(=O)[C@H](CCCCN)NC(=O)[C@H](CO)NC(=O)[C@H](CCCCN)NC(=O)[C@@H]4CSSC[C@H](NC(=O)[C@H](CO)NC(=O)[C@H](CCC(=O)O)NC(=O)CNC(=O)[C@H](CSSC[C@H](NC(=O)CNC(=O)[C@H](C)NC(=O)[C@H](C(C)C)NC(=O)[C@H](CO)NC(=O)[C@H]([C@@H](C)O)NC1=O)C(=O)N[C@@H](CO)C(=O)N4)NC(=O)[C@@H]1CCCN1C(=O)[C@H]([C@@H](C)CC)NC(=O)CNC(=O)[C@H](CC(N)=O)NC(=O)[C@H](CCCNC(=N)N)NC(=O)[C@H](Cc1ccc(O)cc1)NC3=O)C(=O)N[C@@H](C(C)C)C(=O)N[C@@H](Cc1ccccc1)C(=O)N[C@@H]([C@@H](C)CC)C(=O)N1CCC[C@H]1C(=O)N2 [CIRCULIN C] (cyclo(AGCSCKSKVCYRNGIPCGESCVFIPCITSV); disulfide 3-17, 5-21, 10-26) | 111 nM | 213 nM | 51 nM | 73 nM | 67 nM | 165 nM | 155 nM | 247 nM | 48 nM | 200 nM | 241 nM
2 | CC[C@H](C)[C@@H]1NC(=O)[C@H](CCCCN)NC(=O)[C@H](CC(=O)O)NC(=O)[C@H](Cc2cnc[nH]2)NC(=O)[C@H](Cc2ccc(O)cc2)NC(=O)[C@@H]2CSSC[C@@H]3NC(=O)[C@@H]4CCCN4C(=O)[C@H]([C@@H](C)CC)NC(=O)[C@H](Cc4c[nH]c5ccccc45)NC(=O)[C@H](C(C)C)NC(=O)[C@@H]4CSSC[C@H](NC(=O)[C@H](CCCCN)NC(=O)[C@H](CSSC[C@H](NC(=O)[C@@H]5CCCN5C1=O)C(=O)NCC(=O)N[C@@H](CCC(=O)O)C(=O)N[C@@H](CO)C(=O)N4)NC(=O)[C@H](CC(N)=O)NC(=O)[C@H](Cc1ccccc1)NC(=O)[C@H](C(C)C)NC(=O)[C@H](CO)NC(=O)[C@H]([C@@H](C)O)NC(=O)[C@H](CC(C)C)NC3=O)C(=O)N[C@@H](CCC(=O)O)C(=O)N[C@@H](CC(N)=O)C(=O)N[C@@H](CCCCN)C(=O)N[C@@H](C(C)C)C(=O)N2 [CIRCULIN E] (cyclo(CENKVCYHDKIPCGESCVWIPCLTSVFNCK); disulfide 1-17, 6-22, 13-29) | 50 nM | 50 nM | 50 nM |  | 50 nM | 50 nM | 50 nM | 50 nM | 50 nM | 50 nM | 50 nM
3 | CC[C@H](C)[C@@H]1NC(=O)[C@H](C)NC(=O)[C@H](C)NC(=O)[C@H](CO)NC(=O)[C@H]([C@@H](C)CC)NC(=O)[C@@H]2CSSC[C@@H]3NC(=O)[C@H](C(C)C)NC(=O)[C@H](CCCCN)NC(=O)[C@H](CC(N)=O)NC(=O)[C@H](CCCCN)NC(=O)[C@@H]4CSSC[C@H](NC(=O)[C@H](CO)NC(=O)[C@H](CCC(=O)O)NC(=O)CNC(=O)[C@H](CSSC[C@H](NC(=O)CNC1=O)C(=O)N[C@@H](CO)C(=O)N4)NC(=O)[C@@H]1CCCN1C(=O)[C@H]([C@@H](C)CC)NC(=O)[C@H](C)NC(=O)[C@H](CCCNC(=N)N)NC(=O)[C@H](Cc1ccc(O)cc1)NC3=O)C(=O)N[C@@H](C(C)C)C(=O)N[C@@H](Cc1c[nH]c3ccccc13)C(=O)N[C@@H]([C@@H](C)CC)C(=O)N1CCC[C@H]1C(=O)N2 [CIRCULIN F] (cyclo(AAIGCSCKNKVCYRAIPCGESCVWIPCIS); disulfide 5-18, 7-22, 12-27) | 50 nM | 50 nM | 50 nM |  | 50 nM | 50 nM | 50 nM | 50 nM | 50 nM | 50 nM | 50 nM
